# Most compounds without a hit are left out; they make up all but 2.2% or so of the library.
# TRAIL sens C8 = viability loss with TRAIL in NB7+C8 cells, primary screen, TRAIL sensitizer project, cell-based, ATPlite luminescence; inhibition (viability loss, TRAIL sensitization), % at 10 µM; hit rate 1% among 360,000; AID 624354, 2012;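 active = compounds causing at least 50% loss of cell viability in the single-dose screen, relative to plate controls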
# HSP90 refold inh = HSP90 inhibitors, primary screen, cell lysate, luminescence | AID 1789, 2009 | inhibition, % at 5.6 µM | hit rate 0.91% among 290,000 | Heat shock protein HSP 90 (rabbit reticulocyte lysate; luciferase refolding) | Rabbit reticulocyte lysate, luciferase refolding luminescence, 3 h;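 active = inhibition above the screen-wide mean plus 3 SD, computed separately per campaign, cut at about 16% in these data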;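 also: 0% = DMSO wells and 100% = 60 µM geldanamycin wells; inhibitors lower the luminescence because luciferase stays unfolded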
# STAT3 inh-1 = IL-6 driven STAT3 reporter inhibitors, primary screen, U3A cells, luciferase, luminescence, MLSCN library; IL-6 STAT3-luciferase reporter; host cell line lacks STAT1; inhibition, % at 5.5 µM; hit rate 0.89% among 190,000;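 active = inhibition above the mean inhibition across all screened compounds plus 3 SD, cut at about 44% in these data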;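 also: 0% = DMSO only wells and 100% = 100 µM nifuroxazide control wells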
# FLuc stim CS = FLuc activators, initial screening, artefact control for FLuc-dependent activation tests, biochemical, ATPlite luminescence | Luciferin 4-monooxygenase (Photinus pyralis), P08659 | ATPlite luciferase biochemical, 10 min; 0 = ATP-free wells, 1 = DMSO control | activation factor at 10 µM | 200,000 tested, under 10 active | AID 1027, 2008;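 active = luciferase activation factor, scaled between plate controls, of at least 2 with compound at 10 µM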
# Target sequence (P08659 whole entry, looked up): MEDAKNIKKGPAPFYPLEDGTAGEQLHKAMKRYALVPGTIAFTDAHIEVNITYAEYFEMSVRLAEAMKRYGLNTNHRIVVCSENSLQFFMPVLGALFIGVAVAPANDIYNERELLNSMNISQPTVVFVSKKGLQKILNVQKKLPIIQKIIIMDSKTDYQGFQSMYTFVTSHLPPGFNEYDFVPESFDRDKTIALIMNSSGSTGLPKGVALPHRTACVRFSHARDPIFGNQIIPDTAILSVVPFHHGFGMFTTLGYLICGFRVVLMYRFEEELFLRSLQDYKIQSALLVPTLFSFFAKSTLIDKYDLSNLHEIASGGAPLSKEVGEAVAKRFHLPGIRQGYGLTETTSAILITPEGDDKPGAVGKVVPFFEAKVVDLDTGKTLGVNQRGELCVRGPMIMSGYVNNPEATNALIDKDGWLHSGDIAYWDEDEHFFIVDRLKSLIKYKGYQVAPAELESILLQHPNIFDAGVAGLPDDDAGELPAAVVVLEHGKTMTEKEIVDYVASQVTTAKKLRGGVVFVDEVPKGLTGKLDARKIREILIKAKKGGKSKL
#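 test system = cell-free luciferase reagent | medium = PBS as buffer for the ATP substrate | dosing = test compounds dosed from 2 mM stocks in 100% DMSO | incubation = 10 min at ambient temperature | detection = luminescence measurement of luciferase light output | benchmarks = low control with PBS replacing ATP, high control enzyme plus ATP without compound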
# FLuc inh counter = firefly luciferase enzyme inhibitors, primary screen, artefact control for luciferase-based inhibitor screens, biochemical, luminescence, ATPLite | AID 1006, 2008 | inhibition, % at 10 µM | Luciferin 4-monooxygenase (Photinus pyralis), P08659 | 10 min | hit rate 1.5% among 200,000;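 active = inhibition above about 50% when tested at 10 µM, limit read from the data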
# PPC-1+TRAIL kill = compounds killing PPC-1 cancer cells with TRAIL present, primary screen, TRAIL potentiator project, ATPLite luminescence, uHTS | cell killing (% activity), % at 4 µM or 5 µM | PPC-1 cells + TRAIL, ATPLite viability luminescence | hit rate 0.41% among 220,000;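 active = cell killing above 50% in the first pass at 4 µM, then a duplicate retest at 5 µM averaging 50% or more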;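 also: plate controls were cells with TRAIL plus DMSO for no effect and medium-only wells lacking cells for full effect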
# STAT3 inh-2 = STAT3 reporter inhibitors, retest of hits, confirmation, U3A cells, luciferase, luminescence. shares compounds with STAT3 inh-1. IL-6 STAT3 luciferase reporter; cell line lacks STAT1. inhibition, % at 5.7 µM. hit rate 45% among 1,200. AID 1265, 2008;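 active = inhibition above the hit cutoff computed for the primary STAT3 screen, cut at about 44% in these data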;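 also: 0% = IL-6 plus DMSO and 100% = IL-6 plus nifuroxazide control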
# NFkB inh 2 = NF-kB reporter inhibitors in human cells, confirmation, counter-screen for STAT3 inhibitor project, cell-based, HEK293T, luciferase, TNF-alpha stimulus. shares compounds with STAT3 inh-1. TNF-alpha induced. inhibition, % at 5.7 µM. hit rate 36% among 1,200;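 active = inhibition above the mean of solvent-only control wells plus 3 SD, cutoff set per campaign, cut at about 13% in these data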;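 also: 0% = TNF-alpha with DMSO and 100% = TNF-alpha with MG high control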
# STAT1 inh 2 = STAT1 reporter inhibitors, IFN-gamma induced, confirmation, counter-screen for STAT3 inhibitor project, cell-based, NIH 3T3, luciferase luminescence. shares compounds with STAT3 inh-1. NIH 3T3 STAT1-luciferase reporter. inhibition, % at 5.7 µM. hit rate 27% among 1,200. AID 1317, 2008;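 active = inhibition above the mean plus 3 SD of solvent-only control wells, limit set per screening run, cut at about 16% in these data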;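 also: 0% = DMSO with IFN-gamma and 100% = nifuroxazide control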
# Numbers without * were called inactive; x = not tested or not shown.
SMILES,TRAIL sens C8,HSP90 refold inh,STAT3 inh-1,FLuc stim CS,FLuc inh counter,PPC-1+TRAIL kill,STAT3 inh-2,NFkB inh 2,STAT1 inh 2
O=C(Nc1nc(-c2ccncc2)cs1)c1ccco1,-3,-3,11,1,4,-10,x,x,x
COc1cc(NC(=O)CSc2nnc3c(n2)[nH]c2ccc(S(=O)(=O)NC(C)C)cc23)cc(OC)c1OC,-2,-1,1,1,-4,9,x,x,x
CN(C)N1C(N)=C(C#N)C(c2ccc3c(c2)OCO3)C2=C1CC(C)(C)CC2=O (stereo unspecified),-2,-2,x,x,x,x,x,x,x
O=C(NCC1CCCN1S(=O)(=O)c1cccs1)C(=O)Nc1ccc(F)cc1F (stereo unspecified),4,x,x,x,x,x,x,x,x
CC(NC(=O)C(NC(=O)C1CCCN1C(=O)OC(C)(C)C)C(C)C)C(N)=O (stereo unspecified),-19,-3,0,1,3,-8,x,x,x
Cc1cc(NC(=O)c2ccccc2)cc(NC(=O)c2ccccc2)c1C,14,-6,x,x,x,x,x,x,x
CC(=O)N1CCN(c2ccc(NC(=O)COc3ccc(Cl)cc3Cl)cc2)CC1,8,1,60*,1,-2,20,37,2,2
NC(=O)c1ccc(N2CCN(S(=O)(=O)c3ccccc3)CC2)c([N+](=O)[O-])c1,44,-2,72*,1.1,-7,20,71*,23*,28*
CCOc1ccc(N/C=C/C(=O)c2ccccc2)c([N+](=O)[O-])c1,91*,15,85*,0.1,94*,73*,59*,45*,-30
O=C(NC1c2ccccc2-c2ccccc21)N1CCCCC1,0,1,52*,1.1,-7,-4,35,17*,3
O=C(COC(=O)c1cccs1)c1ccc2c(c1)OCCO2,43,7,54*,0,95*,42,19,-6,-40
COc1ccc(C(=O)N2CCN(c3ccc([N+](=O)[O-])c(NCCc4ccc(OC)c(OC)c4)c3)CC2)cc1,40,8,70*,1,-4,38,87*,42*,29*
O=C(c1cccn2c(=O)c3ccccc3nc12)N1CCN(c2ccccn2)CC1,-22,5,51*,1,-5,16,3,-6,0
N#Cc1c(/N=C/c2cccs2)sc2c1CCCCC2,54*,7,67*,0.1,86*,-8,21,-24,-121
COc1ccc(C=NNC(=O)c2ccccc2OCc2ccc(F)cc2)c(OC)c1,12,x,x,x,x,x,x,x,x
COc1cc(NC(=S)Nc2ccc(N(C)C(C)=O)cc2)cc(OC)c1,-10,5,7,1.1,-9,20,x,x,x
O=S(=O)(NCC1CCCO1)c1ccc(-c2ccc(S(=O)(=O)NCC3CCCO3)cc2)cc1 (stereo unspecified),47,0,78*,1.1,-8,31,84*,33*,22*
C=CCn1c(C)cc(C(=O)COC(=O)c2ccc3c(c2)NC(=O)CS3)c1C,6,1,13,0.9,11,3,x,x,x
N/C(=N\OC(=O)c1ccc2ccccc2c1)c1ccncc1,4,5,15,0.6,42,6,x,x,x
Fc1ccc(NC(=S)N2CCN(c3ccccn3)CC2)cc1Cl,-14,x,x,x,x,x,x,x,x
O=C(Nc1cccc(F)c1)c1c(F)c(F)c(F)c(F)c1F,-1,2,9,1,-2,29,x,x,x
O=C1/C(=C/c2ccccn2)COc2ccccc21,1,3,4,0.6,39,5,x,x,x
Clc1c(CSc2nc3ccccc3o2)nc2ccccn12,5,8,45*,0.8,22,29,2,-22,-94
O=C(CCN1C(=O)c2ccccc2C1=O)NCc1ccncc1,0,10,4,0.9,9,-13,x,x,x
COc1ccc(CCNc2ncnc3sccc23)cc1OC,23,-6,89*,1,-4,15,89*,40*,31*
SMILES,TRAIL sens C8,HSP90 refold inh,STAT3 inh-1,FLuc stim CS,FLuc inh counter,PPC-1+TRAIL kill,STAT3 inh-2,NFkB inh 2,STAT1 inh 2
O=C(Nc1nc2c(s1)CCCC2)C1COc2ccccc2O1 (stereo unspecified),34,51*,73*,0.6,43,19,34,-8,-104
COc1cccc(-c2nnc(-c3ccc(C)o3)o2)c1,58*,8,55*,0.1,86*,44,32,-9,-67
Fc1cccc(/C=N/Nc2ccc3ccccc3n2)c1,38,0,60*,0.3,71*,-3,17,-4,-82
CC(C)Oc1ccc(C(=O)NC2=NCCS2)cc1,59*,8,62*,0.3,75*,34,30,-21,-79
Cc1cc(S(=O)(=O)N2CCCOC2CNC(=O)C(=O)NCCCN2CCOCC2)ccc1F (stereo unspecified),-7,-6,x,x,x,x,x,x,x
CCOc1nc(Nc2ccc(OC)cc2)nc(OCC)n1,14,2,-2,1,-1,4,x,x,x
CCCCc1ccc(/C=C(\C#N)C(N)=S)s1,3,-1,44*,1.1,-5,-2,42,-14,17*
O=C(Nc1ccc2oc(-c3ccccc3)nc2c1)c1ccncc1,18,1,46*,1.1,-5,10,35,3,-8
COCCn1c(SCC(=O)N2CCC(C)CC2)nc2ccccc2c1=O,-1,5,6,1.1,-12,-3,x,x,x
O=C(COc1ccc(Cl)cc1)Nc1ccc(N2CCN(C(=O)c3ccco3)CC2)cc1,-8,-1,61*,1.1,-6,8,40,5,8
CC(C)(CO)NC(=O)C(Cc1ccccc1)N1C(=O)c2ccccc2C1=O (stereo unspecified),-7,-5,x,x,x,x,x,x,x
CCOC(=O)C1CCN(C(=O)Nc2c(-c3ccccc3)noc2C)CC1,-6,1,x,x,x,22,x,x,x
Cc1ccc(C(=O)Nc2ccc(Cl)cn2)cc1,62*,7,56*,0.3,74*,36,13,-16,-107
